Measured values as given in PMC5831399 (Cell chemical biology, 2017).

Experiments:
Type in all cases: cell-based
L858R EGFR = L858R EGFR (Homo sapiens, UniProt P00533, L858R); test: L858R EGFR degradation, immunoblot in H3255 cells; details: 24 hours
Method in brief: (§1)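 Cells cultured in RPMI-1640 with 10% FBS and 1% penicillin-streptomycin at 37°C, 5% CO2. They were treated for 24 hours with increasing concentrations of a gefitinib-based PROTAC. Cells were lysed in Tris pH 7.5/NP-40/deoxycholate buffer with phosphatase and protease inhibitors, then cleared at 16,000 × g. Protein was normalised by BCA, resolved by 8% SDS-PAGE, blotted to nitrocellulose, detected by ECL and quantified by densitometry.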

exon 19 del EGFR = exon 19 del EGFR (Homo sapiens, UniProt P00533, DEL746-750); test: Exon 19 deletion EGFR degradation, immunoblot in HCC827 cells; details: 24 hours
Method in brief: as §1

EGFR = EGFR (Homo sapiens, UniProt P00533); test: EGFR degradation, immunoblot of treated cells; details: Figure S2, cell line not given

## COc1cc2ncnc(Nc3ccc(F)c(Cl)c3)c2cc1OCCCCCOCCOCCC(=O)N[C@H](C(=O)N1C[C@H](O)C[C@H]1C(=O)NCc1ccc(-c2scnc2C)cc1)C(C)(C)C [Compound 3]
L858R EGFR
  degradation of L858R EGFR: enabled the degradation
Exon 19 del EGFR
  degradation of exon-19 deletion EGFR: enabled the degradation
EGFR
  WT EGFR degradation: sparing the WT EGFR
